Source: paper PMC8462008 (Bioorganic & medicinal chemistry, 2021)
“Also recorded” adds a separate entry of the source.

Key:
NF-κB [1] = assay: Poly I:C-induced NF-κB luciferase reporter in HEK-293 cells; assay type: cell-based, human; details: 4 h post-treatment
How it was run: (§1)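 HEK-293 cells were transiently transfected with IRF-3 (Poly I:C line) or NF-κB (Poly I:C and TNF-α lines) luciferase reporter plasmids. At 15 h post-transfection, cells were stimulated by transfection with Poly I:C or by 10 ng/ml TNF-α and treated with test compound. Luciferase activity was read at 4 h post-treatment. Run at least twice; means ± SE.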

IRF3 [2] = assay: IRF3 luciferase reporter assay in RSV-infected A549 cells; assay type: cell-based, human; details: 10 μM
How it was run: (§2)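 A549 cells transfected in triplicate (FuGene 6) with luciferase plasmids carrying NF-κB binding sites (NF-κB-Luc) or the IRF-3 site (PRDIII-I-Luc, IRF-3-Luc). At 20 h post-transfection, cells were infected with RSV long strain, either MOI 1 with 2 h adsorption then virus removed and 10 μM test compound for 15 h, or MOI 5 with 4 h treatment. Cells were lysed for luciferase. Run at least twice; means ± SE.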

[3] = tested on: RSV-induced cytokines/chemokines; assay: RSV-induced cytokine/chemokine induction in SAECs; assay type: cell-based, human; details: 10 μM, 4 h posttreatment, RSV MOI 5, SAECs supernatant
How it was run: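 Primary human small airway epithelial cells from normal distal lung were infected with RSV long strain at MOI 5. Virus was removed at 2 h and cells were treated with 10 μM test compound. Supernatants were collected at 4 h post-treatment and assayed with a multiplex human cytokine/chemokine bead kit (Bio-Plex) per kit instructions. Run at least twice; means ± SE.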

IRF3 [4] = assay: RSV-induced IRF3 phosphorylation and nuclear translocation in A549 cells; assay type: cell-based, human; details: 10 μM; for IRF-3 total protein level in the cell: cell lysates at 4 h or 15 h of infection
How it was run: (§3)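 A549 cells, mock or RSV-infected, were treated with 10 μM test compound, either MOI 5 for 4 h or MOI 1 for 15 h. Nuclear extracts were blotted for IRF-3, phospho-IRF3 Ser396, p65, and phospho-p65 Ser276 and Ser536. Total IRF-3 and p65 were measured in whole-cell lysates at 4 h and 15 h. Blots used SDS-PAGE, PVDF and 5% milk block; β-actin was the loading control.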

IRF-3 = assay: Poly I:C-activated IRF-3 luciferase reporter in HEK-293 cells; assay type: cell-based, human; details: 4 h post-treatment
How it was run: as §1

NF-κB [5] = assay: TNF-α-induced NF-κB luciferase reporter in HEK-293 cells; assay type: cell-based, human; details: 10 ng/ml TNF-α, 4 h post-treatment
How it was run: as §1

[6] = tested on: RSV viral proteins (P, M, N, F); assay: RSV viral protein expression in A549 cells by western blot; assay type: cell-based, respiratory syncytial virus (RSV long strain); details: 10 μM; for RSV protein expression: 4 h, RSV MOI 5, A549, versus control cells; for expression of viral P, M, N and F proteins: 15 h posttreatment, RSV MOI 1, A549
How it was run: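 A549 cells were infected with RSV long strain, either MOI 1 then 10 μM test compound for 15 h, or MOI 5 then 10 μM for 4 h. Total lysates were resolved by SDS-PAGE and transferred to PVDF. Membranes were blocked in 5% milk/TBS-Tween 20 and probed with biotin-conjugated polyclonal goat anti-RSV or anti-F antibody; β-actin was the loading control.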

p65 = assay: RSV-induced p65 phosphorylation and nuclear translocation in A549 cells; assay type: cell-based, human; details: 10 μM; for p65 total protein level in the cell: cell lysates at 4 h or 15 h of infection
How it was run: as §3

NF-κB [7] = assay: NF-κB luciferase reporter assay in RSV-infected A549 cells; assay type: cell-based, human; details: 10 μM
How it was run: as §2

RSV = RSV genome copies in infected A549 cells by RT-qPCR; assay type: cell-based, respiratory syncytial virus (RSV long strain); details: 10 μM, RSV MOI 1, A549
How it was run: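 RSV long strain was grown in HEp-2 cells at 37 °C and purified on a sucrose gradient. A549 cells were infected at MOI 1, then treated with 10 μM test compound for 6, 15 or 24 h. Intracellular RSV genome copies were quantified by RT-qPCR at each time point after treatment.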

A549 cells = assay: LDH release cytotoxicity assay; assay type: cell-based, human; details: 10 μM, 15 h
How it was run: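 A549 cells were seeded at 1.5 × 10^4 cells/well for 24 h. The whole medium was then replaced with fresh medium containing 10 μM test compound and 2% FBS; DMSO served as vehicle control. At 15 h, cells were harvested for luminescent LDH-release assay (LDH-Glo kit). Three biological replicates.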

[8] = 4 h posttreatment, RSV MOI 5, A549
[9] = 15 h posttreatment, RSV MOI 1, A549
[10] = 4 h posttreatment, RSV MOI 5, nuclear extracts
[11] = 15 h posttreatment, RSV MOI 1, nuclear extracts

| SMILES | RSV-induced IRF3 activation (luciferase reporter) (IRF3 [2]; [8]) | RSV-induced IRF3 activation (luciferase reporter) (IRF3 [2]; [9]) | RSV-induced IL-6 [3] | RSV-induced TNF-α [3] | RSV-induced NF-κB activation (luciferase reporter) (NF-κB [7]; [8]) | RSV-induced NF-κB activation (luciferase reporter) (NF-κB [7]; [9]) | viral genome copies (RSV; 15 h posttreatment) | viral genome copies (RSV; 24 h posttreatment) | RSV-induced MIP-1α [3] | also measured |
| --- | --- | --- | --- | --- | --- | --- | --- | --- | --- | --- |
| CC1(Nc2ccc(NC(=O)c3cc(Cl)ccc3O)c(Cl)c2)CCCCC1 [Compound 15, 5-Chloro-N-(2-chloro-4-((1-methylcyclohexyl)amino)phenyl)-2-hydroxybenzamide] | significantly inhibited | suppressed | could inhibit | able to inhibit | significantly inhibited | no effect; also recorded: failed to inhibit | significantly decreased | significantly decreased | – | Poly I:C-induced NF-κB activation (luciferase reporter) (NF-κB [1]): only impacted by compound 22, not 15; RSV-induced MIP-1β [3]: capable to inhibit; RSV-induced cytokines/chemokines (all tested immune mediators) [3]: inhibited the induction of all tested immune mediators; nuclear translocation of IRF3 (IRF3 [4]; 4 h posttreatment, RSV MOI 5): significantly decreased; RSV-induced IRF3 phosphorylation at Ser396 (IRF3 [4]; [10]): significantly decreased; nuclear translocation of IRF3 (IRF3 [4]; 15 h posttreatment, RSV MOI 1): significantly decreased; RSV-induced IRF3 phosphorylation at Ser396 (IRF3 [4]; [11]): significantly decreased; IRF-3 total protein level in the cell (IRF3 [4]): undetectable or minimal impact; Poly I:C-activated IRF-3 (luciferase reporter) (IRF-3): suppressed; TNF-α-activated NF-κB (luciferase reporter) (NF-κB [5]): not impacted; RSV protein expression [6]: comparable; expression of viral P, M, N and F proteins [6]: decreased; RSV-induced p65 Ser276 phosphorylation (p65; 4 h posttreatment, RSV MOI 5): not affected; RSV-induced p65 Ser536 phosphorylation (p65; 4 h posttreatment, RSV MOI 5): suppressed; nuclear translocation of p65 (p65; 4 h posttreatment, RSV MOI 5): suppressed; RSV-induced p65 Ser276 phosphorylation (p65; 15 h posttreatment, RSV MOI 1): no effect; RSV-induced p65 Ser536 phosphorylation (p65; 15 h posttreatment, RSV MOI 1): impaired; nuclear translocation of p65 (p65; 15 h posttreatment, RSV MOI 1): decreased; p65 total protein level in the cell (p65): undetectable or minimal impact |
| O=C(Nc1ccc(NCc2ccco2)cc1Cl)c1cc(Cl)ccc1O [Compound 22, 5-Chloro-N-(2-chloro-4-((furan-2-ylmethyl)amino)phenyl)-2-hydroxybenzamide] | significantly inhibited | dramatically suppressed | no suppression; also recorded: enhanced | no suppression | significantly inhibited | dramatically suppressed | significantly decreased | significantly decreased | no suppression | Poly I:C-induced NF-κB activation (luciferase reporter) (NF-κB [1]): impacted; nuclear translocation of IRF3 (IRF3 [4]; 4 h posttreatment, RSV MOI 5): significantly decreased; RSV-induced IRF3 phosphorylation at Ser396 (IRF3 [4]; [10]): significantly decreased; nuclear translocation of IRF3 (IRF3 [4]; 15 h posttreatment, RSV MOI 1): significantly decreased; RSV-induced IRF3 phosphorylation at Ser396 (IRF3 [4]; [11]): significantly decreased; IRF-3 total protein level in the cell (IRF3 [4]): undetectable or minimal impact; Poly I:C-activated IRF-3 (luciferase reporter) (IRF-3): suppressed; RSV protein expression [6]: comparable; expression of viral P, M, N and F proteins [6]: decreased; RSV-induced p65 Ser276 phosphorylation (p65; 4 h posttreatment, RSV MOI 5): not affected; RSV-induced p65 Ser536 phosphorylation (p65; 4 h posttreatment, RSV MOI 5): suppressed; nuclear translocation of p65 (p65; 4 h posttreatment, RSV MOI 5): suppressed; RSV-induced p65 Ser276 phosphorylation (p65; 15 h posttreatment, RSV MOI 1): robustly suppressed; RSV-induced p65 Ser536 phosphorylation (p65; 15 h posttreatment, RSV MOI 1): robustly suppressed; nuclear translocation of p65 (p65; 15 h posttreatment, RSV MOI 1): robustly suppressed; p65 total protein level in the cell (p65): undetectable or minimal impact |
| O=C(Nc1ccc([N+](=O)[O-])cc1Cl)c1cc(Cl)ccc1O [Niclosamide] | – | – | – | – | – | – | – | – | – | cell death (A549 cells): about 24% |
| CS(=O)(=O)CCCn1c(Cn2c(=O)n(CC(F)(F)F)c3ccncc32)cc2cc(Cl)ccc21 [JNJ-53718678, reference compound] | – | – | – | – | – | – | did not affect | slightly decreased | – | – |
| CC(C)Nc1ccc(NC(=O)c2cc(Cl)ccc2O)c(Cl)c1 [Compound 12] | significantly inhibited | dramatically suppressed | no suppression | no suppression | significantly inhibited | dramatically suppressed | – | – | no suppression | – |
| CCCNc1ccc(NC(=O)c2cc(Cl)ccc2O)c(Cl)c1 [Compound 11] | significantly inhibited | dramatically suppressed | – | – | significantly inhibited | dramatically suppressed | – | – | – | RSV-induced MIP-1β [3]: capable to inhibit |
| CCCN(CCC)c1ccc(NC(=O)c2cc(Cl)ccc2O)c(Cl)c1 [Compound 26] | significantly inhibited | dramatically suppressed | – | able to inhibit | significantly inhibited | dramatically suppressed | – | – | – | – |
| O=C(Nc1ccc(NCc2cccnc2)cc1Cl)c1cc(Cl)ccc1O [Compound 19, 5-Chloro-N-(2-chloro-4-((pyridin-3-ylmethyl)amino)phenyl)-2-hydroxybenzamide] | no suppression | no effect | – | – | no suppression | no effect | – | – | – | RSV-induced cytokines/chemokines (all tested immune mediators) [3]: did not show any inhibitory effect |
| O=C(Nc1ccc(N2CCOCC2)cc1Cl)c1cc(Cl)ccc1O [Compound 28, 5-Chloro-N-(2-chloro-4-morpholinophenyl)-2-hydroxybenzamide] | significantly inhibited | dramatically suppressed | no suppression | no suppression | significantly inhibited | dramatically suppressed | – | – | no suppression | – |
